Laboratory results taken from ChEMBL document CHEMBL4190353, “Synthesis, structure-activity relationships and preliminary mechanism of action of novel water-soluble 4-quinolone-3-carboxamides as antiproliferative agents” (Eur J Med Chem, 2017).
The source made the active and inactive calls. The rule behind the calls is not given here.

Key:
[1] = tested on: HCT-116; test: Cytotoxicity in human HCT116 cells assessed as reduction in cell viability pre-treated with 7.5 mM L-NAC followed by 16 to 32 uM compound addition and further incubated for 24 hrs by CCK8 assay; type: functional, cell-based
Outline: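 HCT116 cells were pretreated with H2O, 7.5 mM L-NAC or 7.5 mM GSH, then exposed to 4, 16 or 32 µM for 24 h. Viability was read by CCK-8, with 1 h reagent incubation at 37 °C and absorbance at 450 nm. n=3.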

[2] = tested on: HCT-116; test: Induction of apoptosis in human HCT116 cells assessed as increase in cleaved PARP level pre-treated with 7.5 mM L-NAC for 6 hrs followed by 4 to 8 uM compound addition and further incubated for 24 hrs by Western blot method; type: functional, cell-based
Outline: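 HCT116 cells were pretreated with H2O or 7.5 mM L-NAC for 6 h, then exposed to 0, 4 or 8 µM for 24 h. Lysates were made in SDS buffer and run on 10% SDS-PAGE. Blots were probed for cleaved PARP (1:1000) with GAPDH (1:5000) as control, and detected by ECL.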

[3] = tested on: HCT-116; test: Induction of apoptosis in Bax-/- human HCT116 cells assessed as early apoptotic cells level at 4 uM incubated for 48 hrs by Annexin V-FITC/PI staining based cytometry (reference value: 4.4%); type: functional
Outline: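 Cells were plated at 5×10^5 per well and treated once 80% confluent. After trypsinisation and two washes in ice-cold PBS (pH 7.4), cells were stained with Annexin V-FITC and PI for 15 min at room temperature in the dark. Analysis was by flow cytometry. The legend gives vehicle or 4 µM for the p53-/- and Bax-/- lines.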

[4] = tested on: HeLa; test: Cytotoxicity against human HeLa cells assessed as reduction in cell viability incubated for 24 hrs by MTT assay; type: functional, cell-based
Outline: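 Cells were kept in McCoy's 5A with 10% fetal bovine serum, streptomycin and 100 units·mL⁻¹ penicillin at 37 °C under 5% CO₂/95% air. Viability was read by MTT optical density. IC50 is the concentration that lowers optical density by 50% relative to untreated cells. Values are means with SD of at least three independent determinations.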

[5] = tested on: HCT-116; test: Induction of apoptosis in human HCT116 cells assessed as early apoptotic cells level incubated for 48 hrs by Annexin V-FITC/PI staining based cytometry (reference value: 1.1%); type: functional
[6] = tested on: HCT-116; test: Induction of apoptosis in p53-/- human HCT116 cells assessed as necrotic cells level at 4 uM incubated for 48 hrs by Annexin V-FITC/PI staining based cytometry (reference value: 0.8%); type: functional
Outline: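 HCT116 p53-/- cells (Vogelstein line) in McCoy's 5A with 10% FBS, 37 °C, 5% CO2. Seeded at 5×10^5 in 6-well plates, treated with vehicle or 4 μM at 80% confluence. After treatment, trypsinised, washed twice in ice-cold PBS pH 7.4, and stained in binding buffer with Annexin V-FITC and PI for 15 min at room temperature in the dark. Read by flow cytometry.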

[7] = tested on: HCT-116; test: Induction of apoptosis in human HCT116 cells assessed as late apoptotic cells level at 2 uM incubated for 24 hrs by Annexin V-FITC/PI staining based cytometry (reference value: 0.5%); type: functional

SMILES: CCN(CC)CCCNC(=O)c1cn(CCCc2ccccc2)c2cc(Cl)ccc2c1=O.Cl
- Activity [1]: inactive
- Activity [2]: inactive
- Activity [3]: 25.6%
- IC50 [4]: 3.52 µM
- Activity [5]: 29.4%
- Activity [6]: 1.8%
- Activity [7]: 1.5%
